High-throughput results: PubChem BioAssay, several laboratories
Most compounds without a hit are left out; they make up all but 6.9% or so of the library.
tolC growth inh: E. coli tolC mutant growth inhibition; E. coli BW25113 tolC mutant growth, OD615; growth inhibition, % at 10 µM (by protocol); actives 2.2% (n = 65,000);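 active means growth inhibition at or above a cutoff equal to the mean over every tested compound plus 3 SD, cut at about 60% in these data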;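 further: growth measured after 20 h incubation at 37 °C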
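test system = E. coli BW25113 ΔtolC::kan bacteria | medium = LB with kanamycin 50 µg/mL | signal = OD at 615 nm | schedule = 37 °C, 20 h exposure | evaluation = % inhibition of E. coli growth | compound dosing = one dose of 10 µM final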
FAK blocker: FAK (human) kinase inhibition. Q05397. biochemical FAK kinase activity assay. inhibition, %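 (tested at 7 µM)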. actives 0.84% (n = 97,000). AID 727; in the data active means inhibition above about 19%;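 further: 0% = DMSO and 100% = reference compound high control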
PostGolgi yeast: growth inhibition of a yeast mutant, post-Golgi transport screen. actives 0.9% (n = 98,000). AID 739. post-Golgi transport phenotypic cell assay. inhibition, % at 10 µM;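 further: yeast cells grown in 1536-well plates; yeast grown about 18 h at 30C before absorbance read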
Calb biofilm kill: kills Candida albicans biofilms | C. albicans biofilm + clotrimazole, Alamar Blue | inhibition, % at 6 µM | actives 0.14% (n = 85,000) | AID 834;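 active means inhibition above 20%; inactive means inhibition below 20%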;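 further: preformed 24 hr biofilms exposed to compound for 48 hr; 0% = biofilm without compound and 100% = blank killed by clotrimazole plus chlorhexidine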
PostGolgi ctrl: inhibits growth of the yeast control strain; efflux-deficient yeast background strain, growth absorbance A615, 16 h; inhibition, % at 10 µM; actives 5% (n = 98,000); AID 738
PTK2B oligo ant: Pyk2 (human) oligomerization antagonism. AID 1347419. Q14289. z-score (the deposit names both 25 µM and 10 µM). actives 0.83% (n = 99,000). Q293 cells, Pyk2 FERM NanoBiT luminescence; stronger effect = lower value;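 active means Z-score of -3 or lower, scaled per plate to the spread of control and sample wells; inactive means z-score above -3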;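 further: negative z-score means lost luminescence so less FERM oligomerization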
* hit, by the source's call; x = no result shown. Unless noted, no stated cut-off is given here; in the data, active means inhibition above about 30%; inactive means the rest.

SMILES | tolC growth inh | FAK blocker | PostGolgi yeast | Calb biofilm kill | PostGolgi ctrl | PTK2B oligo ant
Cc1ccc(C)c2[nH]c(=O)c(CN(Cc3ccco3)C(=O)Nc3ccccc3)cc12 | 18 | -4 | -6 | 3 | 42* | -0.51
Cc1ccc(CCNC(=O)C2CCCN(S(=O)(=O)c3cnc[nH]3)C2)cc1 (stereo unspecified) | -7 | 1 | -4 | -1 | 28 | x
Cc1ccccc1OCC1Cc2c(nc(N)c(C#N)c2N)O1 (stereo unspecified) | x | 2 | 2 | x | 13 | -0.65
c1ccc2c(c1)c1ccccc1n1c(-c3ccc4c(c3)OCO4)nnc21 | x | -8 | 16 | x | 43* | -2.5
O=C(Nc1ccccc1N1CCOCC1)c1ccc2ccccc2n1 | 14 | 0 | 6 | -1 | 21 | -3.6*
O=C1C(C=NC2CC2)=C(O)c2ccccc21 | x | 3 | 8 | 0 | -6 | -0.79
Cc1nc2ccccc2c2oc(C(=O)NCC3COc4ccccc4O3)cc12 (stereo unspecified) | 39 | x | 5 | 4 | 42* | x
O/N=C/c1cc(Br)ccc1OCc1ccccc1F | x | 20* | x | x | x | -1.1
O=C(OCC(=O)N1CCN(C(=O)c2ccco2)CC1)c1ccccc1OCc1ccc(Cl)cc1 | 22 | x | 7 | x | 42* | 0.53
CCOC(=O)c1c(NC(=O)CSc2nnnn2-c2ccc3c(c2)OCCO3)sc(C)c1C | 13 | -1 | 3 | 3 | 14 | -0.55
O=C(C1CCN(S(=O)(=O)c2ccc3c(c2)OCCO3)CC1)N1CCc2ccccc21 | 21 | x | -10 | 9 | 33* | -1.4
Cc1ccc(Cl)cc1N1CCN(C(=O)C2(S(=O)(=O)c3ccc(Cl)cc3)CC2)CC1 | x | -1 | -4 | 4 | 40* | 0.85
O=C(C[n+]1cc2ccccc2c2ccccc21)c1ccccc1 | x | 3 | -1 | x | 33* | -0.09
Clc1ccc(-c2csc(NNC3=NCCCCC3)n2)cc1 | x | 0 | 4 | 12 | 6 | -0.47
CC(C)c1nnc(NC(=O)c2c(O)c3cccc4c3n(c2=O)CC4)s1 | 100* | x | x | 3 | x | x
CCOC(=O)COc1ccc2c(c1)C(=O)CC(C)(c1cccnc1)O2 (stereo unspecified) | 0 | 3 | 4 | x | 42* | 0.64
CCOC(=O)CS(=O)(=O)c1nc(-c2ccccc2)cc(C(F)(F)F)n1 | 15 | -2 | x | 1 | x | 0.51
N#Cc1nc(COc2ccccc2)oc1N1CCN(c2cccc(Cl)c2)CC1 | 41 | 1 | 0 | -1 | 2 | -0.32
COc1ccc(S(=O)(=O)Nc2ccc(S(=O)(=O)N3CCOCC3)cc2)cc1C | 21 | -2 | -3 | 2 | 36* | -2.1
CCCC(=N)C1=C(O)CC(CC(C)SCC)CC1=O (stereo unspecified) | 3 | x | 4 | 5 | 2 | 1.2
C=CCc1c(C)nc(SC)nc1Nc1ccc(C(=O)O)cc1 | 10 | -1 | 23 | 2 | 8 | -0.51
Cc1cccc(-c2noc(CCC(=O)Nc3ccccc3)n2)c1 | 38 | -2 | -5 | -2 | 19 | 0.83
Cc1nn(-c2ccccc2)c(Cl)c1C(=O)OC(C)C(=O)NC(=O)NC1CCCCC1 (stereo unspecified) | x | 5 | 5 | 2 | 21 | -4.2*
CCCOc1ccccc1N/C(=N/c1nc(C)cc(C)n1)NC(=O)COc1ccc(OC)cc1 | x | 1 | 40* | 2 | 7 | -1.1
O=[N+]([O-])c1cc(C(F)(F)F)cc([N+](=O)[O-])c1NCCCNc1ccc([N+](=O)[O-])c2cccnc12 | x | x | x | x | x | -0.88
SMILES | tolC growth inh | FAK blocker | PostGolgi yeast | Calb biofilm kill | PostGolgi ctrl | PTK2B oligo ant
CNC(=O)c1sccc1-n1cccc1 | x | 0 | -1 | 7 | 2 | 0.13
CCOc1ccc(/C=N/NC(=O)c2ccc(Cn3cc([N+](=O)[O-])cn3)o2)cc1 | x | 9 | 20 | x | 1 | -0.69
CCCn1c(SCc2ccc(Cl)cc2)nc2c1c(=O)[nH]c(=O)n2C | 25 | 4 | 19 | -6 | 60* | -1.8
O=C1OCCN1/N=C/c1ccc([N+](=O)[O-])o1 | x | x | x | 13 | x | x
O=C(Nc1cccc(C(F)(F)F)c1)c1ccc(Cn2cc(Br)cn2)o1 | x | -1 | 6 | 4 | 38* | -1.3
CN(C)c1ccc2c(c1)OC(N)=C(C#N)C2c1cccc(F)c1 (stereo unspecified) | 20 | x | -3 | 3 | 37* | -3.1*
O=C(NCc1ccccc1)c1ccc(OC2CSC2)cc1 | 1 | 0 | -5 | -1 | 32* | -0.07
COC(=O)CCS(=O)(=O)c1nc(-c2ccccc2)cc(C(F)(F)F)n1 | x | 1 | 0 | 8 | 57* | -2.5
CCN(CC)C(=O)C1CCCN(C(=O)Nc2ccc(NC(=O)N3CCCC(C(=O)N(CC)CC)C3)cc2)C1 (stereo unspecified) | x | -2 | -9 | 6 | 3 | 1.6
COc1ccc2c(c1OC)C(=O)N1N=C(c3ccccc3)CC21 (stereo unspecified) | x | -4 | 0 | x | -4 | 0.06
COCc1nnc(NC(=O)c2ccc(S(=O)(=O)N3CCCCCC3)cc2)o1 | 74* | -2 | -5 | 8 | 10 | -0.71
C=CCn1c(=O)/c(=C/c2ccc(O)cc2)s/c1=C(/C#N)c1nnc2n1CCCCC2 | 12 | 0 | -6 | 8 | 5 | -3.1*
Cc1nc2c3ccccc3nc(SCC(=O)N3CC(C)CC(C)C3)n2n1 (stereo unspecified) | x | 1 | 0 | 8 | 32* | -0.3
O=C(CCCSc1nnnn1-c1cccc2ccccc12)c1ccc(F)cc1 | x | 3 | -5 | x | 32* | -1.7
COCCNC(=O)c1ccc2c(c1)NC(=O)CS2 | -9 | -1 | 0 | 13 | 0 | -0.1
CCCCOc1ccc(C(=O)OC(C)CN(C)C)cc1 (stereo unspecified) | -10 | 2 | -1 | 6 | -1 | 1.1
Cc1cccc(C)c1N1CCc2cn[nH]c21 | x | -3 | 5 | 4 | 0 | -1.1
CCCCCCOC(=O)C(C#N)c1nc2ccccc2nc1N1CCN(C)CC1 (stereo unspecified) | 100* | 5 | 7 | 8 | 13 | -1.3
CCOC(=O)C(NC(=O)c1ccc(F)cc1)(Nc1nnc(C)s1)C(F)(F)F (stereo unspecified) | -23 | x | 1 | 0 | 30* | 0.34
CCCN1C(=O)/C(=C/c2c(NCCCOC(C)C)nc3c(C)cccn3c2=O)SC1=S | x | -2 | -11 | 7 | -5 | -0.5
Cc1ccc(O)c(NC(=O)c2cc3nc4c(c(C(F)(F)F)n3n2)CCc2ccccc2-4)c1 | x | -3 | 2 | x | 35* | 0.4
O=C(c1ccc(S(=O)(=O)N2CCC(c3nc4ccccc4s3)CC2)cc1)N1CCOCC1 | -1 | x | x | 3 | x | 0.19
C/C(=N\O)C(=O)C(CN1CCCCC1)CN1CCCCC1 | -9 | 1 | 23 | 12 | 8 | -0.94
CC(=O)c1cc2c(cc1NC(=O)CCCC(=O)O)OCO2 | -3 | 0 | 3 | 1 | 1 | -0.53
COc1ccc(C(=O)Nc2nccs2)cc1OC | -4 | x | -3 | -4 | -2 | -0.02
CC1(C)CC(NC(=O)CCC2CCCC2)CC(C)(C)N1 | -1 | 2 | -8 | -2 | 40* | 0.5
CSc1nc(-c2ccccc2)nc(N2CCCC2)c1C(C)=O | 75* | 1 | -7 | 0 | 39* | -0.98
CC(C)c1ccc(OCc2ccc(C(=O)N3CCN(c4ccccn4)CC3)cc2)cc1 | 86* | 2 | -4 | 5 | 18 | 0.56
